Measurements from ChEMBL document CHEMBL4312005, “Optimization of pyrrolizine-based Schiff bases with 4-thiazolidinone motif: Design, synthesis and investigation of cytotoxicity and anti-inflammatory potency” (Eur J Med Chem, 2020).

Legend:
A2780 = test: Antiproliferative activity against human A2780 cells assessed as reduction in cell growth incubated for 72 hrs by MTT assay; assay type: functional, cell-based; conditions: A2780, 72 h
Outline: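 MTT assay on MCF-7, A2780, HT29 and normal MRC5 fibroblast lines (ATCC) grown in DMEM with 10% FBS. Cells exposed to compounds for 72 h, then reduced MTT read at 570 nm.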

[1] = molecular target: T1, Serine/threonine-protein kinase Nek1 (Homo sapiens) (UniProt Q96PY6); test: Inhibition of recombinant human N-terminal GST-tagged full length NEK1 expressed in baculovirus infected Sf9 insect cells assessed as enzyme activity incubated for 15 mins by [gamma-33]ATP based scintillation counting method relative to control; design: scale not given: the % may be the effect or the level left
T1 sequence (whole entry): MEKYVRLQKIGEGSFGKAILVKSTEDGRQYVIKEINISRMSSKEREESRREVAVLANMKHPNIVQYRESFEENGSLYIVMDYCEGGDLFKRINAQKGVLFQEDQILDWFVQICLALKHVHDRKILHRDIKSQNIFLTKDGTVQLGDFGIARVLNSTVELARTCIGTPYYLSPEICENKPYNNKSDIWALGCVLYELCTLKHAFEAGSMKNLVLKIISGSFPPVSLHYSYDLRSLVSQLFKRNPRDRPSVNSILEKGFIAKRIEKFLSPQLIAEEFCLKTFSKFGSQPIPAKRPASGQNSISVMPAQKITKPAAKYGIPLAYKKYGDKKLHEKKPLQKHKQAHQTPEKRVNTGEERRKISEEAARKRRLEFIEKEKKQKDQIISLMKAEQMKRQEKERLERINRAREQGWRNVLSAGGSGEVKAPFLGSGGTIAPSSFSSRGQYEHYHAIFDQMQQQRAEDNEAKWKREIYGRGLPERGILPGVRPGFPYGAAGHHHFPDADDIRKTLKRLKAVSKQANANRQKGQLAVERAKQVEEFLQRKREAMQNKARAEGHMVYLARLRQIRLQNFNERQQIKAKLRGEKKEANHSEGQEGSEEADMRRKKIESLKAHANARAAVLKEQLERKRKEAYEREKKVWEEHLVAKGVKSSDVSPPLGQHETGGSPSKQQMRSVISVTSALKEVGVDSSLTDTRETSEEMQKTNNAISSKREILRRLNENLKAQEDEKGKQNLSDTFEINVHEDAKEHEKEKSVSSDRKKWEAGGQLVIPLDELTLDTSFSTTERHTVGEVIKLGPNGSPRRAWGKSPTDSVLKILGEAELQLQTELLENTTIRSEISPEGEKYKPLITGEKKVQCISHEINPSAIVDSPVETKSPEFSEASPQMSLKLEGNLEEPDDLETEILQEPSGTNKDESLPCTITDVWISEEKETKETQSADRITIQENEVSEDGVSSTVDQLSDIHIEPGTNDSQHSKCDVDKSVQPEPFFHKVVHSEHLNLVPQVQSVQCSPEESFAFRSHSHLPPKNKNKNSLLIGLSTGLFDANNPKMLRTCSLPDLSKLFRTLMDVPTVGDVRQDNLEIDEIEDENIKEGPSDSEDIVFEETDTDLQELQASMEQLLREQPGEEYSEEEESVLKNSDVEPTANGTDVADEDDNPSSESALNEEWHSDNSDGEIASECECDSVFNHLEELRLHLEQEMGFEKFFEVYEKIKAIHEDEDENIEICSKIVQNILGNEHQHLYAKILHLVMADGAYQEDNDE

[2] = molecular target: T2, Rhodopsin kinase GRK1 (Homo sapiens) (UniProt Q15835); test: Inhibition of GRK1 (unknown origin) assessed as enzyme activity incubated for 15 mins by [gamma-33]ATP based scintillation counting method relative to control; design: scale not given: the % may be the effect or the level left
T2 sequence (whole entry): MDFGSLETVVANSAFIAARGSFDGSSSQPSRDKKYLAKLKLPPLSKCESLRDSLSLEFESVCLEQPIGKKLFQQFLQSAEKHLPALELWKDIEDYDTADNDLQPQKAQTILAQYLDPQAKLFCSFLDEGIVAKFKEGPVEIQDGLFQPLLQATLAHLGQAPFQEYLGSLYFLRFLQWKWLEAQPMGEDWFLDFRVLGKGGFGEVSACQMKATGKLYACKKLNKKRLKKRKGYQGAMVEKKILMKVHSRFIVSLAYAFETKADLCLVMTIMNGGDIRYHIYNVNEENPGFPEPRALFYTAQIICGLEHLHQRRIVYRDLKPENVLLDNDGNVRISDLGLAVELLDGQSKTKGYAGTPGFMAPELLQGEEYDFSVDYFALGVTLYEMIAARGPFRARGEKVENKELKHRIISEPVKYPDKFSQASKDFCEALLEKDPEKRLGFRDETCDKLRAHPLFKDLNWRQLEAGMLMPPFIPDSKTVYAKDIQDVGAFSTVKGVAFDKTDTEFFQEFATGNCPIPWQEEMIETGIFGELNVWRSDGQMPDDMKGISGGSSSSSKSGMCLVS

[3] = molecular target: Activin receptor type-1-like (Homo sapiens) (UniProt P37023); test: Inhibition of recombinant human N-terminal GST-tagged ALK1 (144 to end residues) expressed in baculovirus infected Sf9 insect cells assessed as enzyme activity incubated for 15 mins by [gamma-33]ATP based scintillation counting method relative to control; design: scale not given: the % may be the effect or the level left
Sequence of Activin receptor type-1-like (Homo sapiens) (P37023 whole entry): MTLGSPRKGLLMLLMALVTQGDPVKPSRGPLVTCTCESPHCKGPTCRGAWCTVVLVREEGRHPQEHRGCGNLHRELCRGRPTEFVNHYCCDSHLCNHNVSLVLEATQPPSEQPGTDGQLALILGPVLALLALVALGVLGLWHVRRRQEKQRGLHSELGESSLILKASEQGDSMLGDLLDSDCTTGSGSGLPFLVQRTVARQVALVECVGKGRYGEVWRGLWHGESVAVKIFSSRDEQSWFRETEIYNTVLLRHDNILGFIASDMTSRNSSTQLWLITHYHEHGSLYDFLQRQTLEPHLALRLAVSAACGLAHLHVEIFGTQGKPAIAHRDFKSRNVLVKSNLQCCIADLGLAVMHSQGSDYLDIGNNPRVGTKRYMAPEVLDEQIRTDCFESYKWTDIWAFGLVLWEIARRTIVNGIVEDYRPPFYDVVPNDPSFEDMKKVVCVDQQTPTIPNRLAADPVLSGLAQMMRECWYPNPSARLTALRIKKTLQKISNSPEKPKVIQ

[4] = molecular target: T3, Serine/threonine-protein kinase Sgk1 (Homo sapiens) (UniProt O00141); test: Inhibition of recombinant human N-terminal GST-tagged SGK1 (60 to end residues) expressed in baculovirus infected Sf9 insect cells assessed as enzyme activity incubated for 15 mins by [gamma-33]ATP based scintillation counting method relative to control; design: scale not given: the % may be the effect or the level left
T3 sequence (whole entry): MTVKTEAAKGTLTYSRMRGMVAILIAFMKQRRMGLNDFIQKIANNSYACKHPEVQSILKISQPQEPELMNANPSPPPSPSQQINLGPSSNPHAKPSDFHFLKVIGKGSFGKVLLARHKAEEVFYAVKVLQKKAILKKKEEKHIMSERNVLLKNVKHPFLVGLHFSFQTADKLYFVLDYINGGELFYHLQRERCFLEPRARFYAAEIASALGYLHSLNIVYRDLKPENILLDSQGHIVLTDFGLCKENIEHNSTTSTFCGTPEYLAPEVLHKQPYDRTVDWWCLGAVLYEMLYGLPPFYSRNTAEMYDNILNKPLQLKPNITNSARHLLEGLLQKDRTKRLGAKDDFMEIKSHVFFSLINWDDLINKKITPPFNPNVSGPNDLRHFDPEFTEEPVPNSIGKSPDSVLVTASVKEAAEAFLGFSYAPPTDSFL

| IC50 (A2780) [nM] | Activity [1] [%] | Activity [2] [%] | Activity [3] [%] | Activity [4] [%] | SMILES |
| --- | --- | --- | --- | --- | --- |
| 520 | -14 | 1 | -5 | 7 | CC(C)C/C=N/c1c(C#N)c2n(c1C(=O)Nc1ccc(Br)cc1)CCC2 |
| 220 | 10 | -9 | -11 | 8 | CCC1SCC(=O)N1c1c(C#N)c2n(c1C(=O)Nc1ccccc1)CCC2 (stereo not drawn) |
| 15600 | -1 | -10 | 4 | -14 | CC/C=N/c1c(C#N)c2n(c1C(=O)Nc1ccccc1)CCC2 |
|  |  | 2 | 14 | 3 | Cc1ccc(NC(=O)c2ccc(CN3CCN(C)CC3)cc2)cc1Nc1nccc(-c2cccnc2)n1 |
